DNMT1 block = human DNMT1 methyltransferase inhibitors, primary screen, biochemical, molecular beacon, fluorescence, HinP1I cleavage, uHTS; DNA (cytosine-5)-methyltransferase 1 (Homo sapiens), P26358; inhibition (reported as % activation of signal), % at 10 µM; 0.83% of 360,000 active; in the data active means inhibition above about 50%
LMPTP inh = LMPTP phosphatase inhibitors, primary screen, biochemical, fluorescence intensity, uHTS; recombinant LMPTP-A, OMFP fluorogenic substrate; inhibition, % at 20 µM; 0.22% of 360,000 active;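 active means compounds that cut the enzyme signal by at least half of the control window in the single-dose screen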;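 further: plate controls were DMSO wells with enzyme plus substrate for no effect and substrate without enzyme for full effect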
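Assay system: LMPTP-A enzyme. Input: 0.625 nM LMPTP-A final. Probe or stimulus: 400 µM OMFP. Compound dosing: single 20 µM dose. Schedule: 50 min dark incubation at room temperature. Detection: fluorescence intensity of OMFP turnover product. Read-out: percent inhibition versus substrate-only and uninhibited controls. Benchmarks: no-enzyme low control, uninhibited high control.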
SUMO1 PPI mod = modulators of SUMO1 protein-protein interactions, primary screen, biochemical, uHTS; Small ubiquitin-related modifier 1 (Homo sapiens), P63165; 0.33% of 360,000 active; SUMO1 binding to a labelled peptide, TR-FRET, 1 h; AID 602429, 2012; inhibition, % at 20 µM; in the data active means inhibition above about 37%
HKDC1 inh = HKDC1 hexokinase inhibitors, primary screen, biochemical, fluorescence, uHTS | Q2TB90 | recombinant HKDC1, G6PDH/diaphorase resazurin coupled fluorescence | inhibition, % at 20 µM | 0.16% of 340,000 active;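 active means inhibition above about 35% when tested at 20 µM, limit read from the data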;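 further: plate controls were DMSO wells with enzyme for no effect and DMSO wells lacking enzyme for full effect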
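Material: recombinant HKDC1 hexokinase; Amount: HKDC1 at 5 µg/mL; Medium: Tris pH 8.0 buffer with MgCl2, Tween-20, BSA, BME; Schedule: 90 min reaction incubation at room temperature, dark; Technique: coupled resazurin fluorescence, excitation 525 nm, emission 613 nm.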
STEP inh = STEP phosphatase inhibitors, primary screen, biochemical, fluorescence intensity, uHTS. Tyrosine-protein phosphatase non-receptor type 5 (Homo sapiens), P54829. recombinant STEP, OMFP fluorogenic substrate. inhibition, % at 20 µM. 0.25% of 360,000 active. AID 588621, 2011;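 active means inhibition at 20 µM, scaled per plate between control wells, above about 37%, limit read from the data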;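 further: 0% = DMSO with enzyme and substrate and 100% = substrate only without enzyme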
Target sequence (P54829 whole entry, looked up): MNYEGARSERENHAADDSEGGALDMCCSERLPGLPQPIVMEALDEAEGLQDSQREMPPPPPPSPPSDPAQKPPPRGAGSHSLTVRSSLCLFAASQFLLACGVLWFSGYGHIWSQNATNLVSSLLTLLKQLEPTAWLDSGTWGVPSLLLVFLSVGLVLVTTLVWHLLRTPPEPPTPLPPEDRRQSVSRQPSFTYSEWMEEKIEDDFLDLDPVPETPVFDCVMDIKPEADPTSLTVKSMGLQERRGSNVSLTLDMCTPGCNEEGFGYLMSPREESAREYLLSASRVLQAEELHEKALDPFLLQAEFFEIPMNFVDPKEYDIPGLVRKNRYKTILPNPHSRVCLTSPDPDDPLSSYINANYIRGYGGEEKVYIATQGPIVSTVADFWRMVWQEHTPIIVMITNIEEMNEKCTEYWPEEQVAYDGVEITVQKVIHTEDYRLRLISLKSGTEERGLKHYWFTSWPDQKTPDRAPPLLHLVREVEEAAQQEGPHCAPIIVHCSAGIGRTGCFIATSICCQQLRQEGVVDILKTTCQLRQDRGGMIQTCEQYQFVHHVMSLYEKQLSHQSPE
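System: STEP phosphatase, cell-free reaction; Buffer or medium: Bis-Tris pH 6.0 buffer with DTT, detergent; Incubation: 20 min at room temperature, dark; Measured by: fluorescence, 480/540 nm.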
Scp1 inh = Scp-1 phosphatase inhibitors, primary screen, biochemical, colorimetric, uHTS; inhibition, % at 20 µM; AID 493091, 2011; Carboxy-terminal domain RNA polymerase II polypeptide A small phosphatase 1 (Homo …; Recombinant Scp1, phosphopeptide, malachite green phosphate absorbance; 0.88% of 340,000 active;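 active means inhibition above about 50% at 20 µM, limit read from the data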;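 further: plate controls were DMSO wells with enzyme for no effect and wells lacking enzyme for full effect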
Target sequence (Q9GZU7 76-261 limits assumed): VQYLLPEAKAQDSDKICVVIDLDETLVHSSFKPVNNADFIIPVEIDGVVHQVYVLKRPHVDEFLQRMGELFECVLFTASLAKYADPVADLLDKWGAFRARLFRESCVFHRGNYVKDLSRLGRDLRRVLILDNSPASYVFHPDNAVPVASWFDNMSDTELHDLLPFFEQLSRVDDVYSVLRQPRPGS
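System: SCP-1 catalytic domain; Reagent: Phospho 17-mer peptide substrate; Doses: one concentration, 20 µM, with 1.0% DMSO; Incubation: 45 min room-temperature reaction, 5 min colour, 30 min stabiliser; Signal: Phosphate-binding colour reagent, absorbance read at 630 nm.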
Scp-1 conf = Scp-1 phosphatase inhibitors, retest, confirmation, biochemical, colorimetric, single concentration; shares compounds with Scp1 inh; recombinant SCP-1 catalytic domain, phosphate release, malachite green absorbance; inhibition, % at 20 µM; 61% of 2,500 active; AID 540281, 2011;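 further: plate controls were DMSO with enzyme for no effect and buffer wells lacking enzyme for full effect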
MG interference = colorimetric readout interference by compounds, confirmation, artefact control for Scp-1 inhibitor project, biochemical, single concentration. shares compounds with Scp1 inh. 2,500 tested, under 10 active. apparent inhibition (interference), % at 20 µM. Colorimetric interference counterscreen, malachite green absorbance 630 nm;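 further: compounds added after enzyme reaction finished so only phosphate colour detection is probed; plate controls were DMSO wells with completed Scp-1 reaction for no effect and substrate wells lacking enzyme for full effect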
Scp1 DSF = Scp-1 binding by thermal shift, confirmation, orthogonal assay for Scp-1 inhibitor project, biophysical, differential scanning fluorimetry; shares compounds with Scp1 inh; Recombinant SCP1, Sypro Orange thermal shift Tm; thermal shift relative to vanadate control, % at 40 µM; 25% of 1,500 active; AID 540329, 2011;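 active means substances whose mean melting-temperature shift, as a percentage of the reference inhibitor's shift, reaches about 5.3%, limit read from the data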;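 further: 0% = Tm of DMSO wells and 100% = Tm with sodium orthovanadate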
* marks the source's active call; other numbers are inactive results; . = not tested or not shown. Most compounds without a hit are left out; they make up all but 1.8% or so of the library.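 How the source made its calls, unless noted: active means inhibition of at least 30% at 20 µM; inactive means the rest.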

SMILES	DNMT1 block	LMPTP inh	SUMO1 PPI mod	HKDC1 inh	STEP inh	Scp1 inh	Scp-1 conf	MG interference	others
CC[n+]1c(/C=C/Nc2ccccc2)oc2ccccc21	6.8	0.6	-9.5	0.8	-1.2	98.5*	-12.9	-19.2
COc1ccc(C(C(=O)NC2CCCC2)N(C(=O)c2snc(-c3ccc(F)cc3)c2N)c2ccc(F)cc2)cc1 (centres undefined)	25.5	-1.4	2.2	7.4	4.7	-2.4	.	.
CCOC(=O)N1CCN(c2ccc(S(=O)(=O)N3CCOCC3)cn2)CC1	0.8	-0.8	-2.1	-4.4	3.7	79.8*	-12.2	-15.8
O=C(CSc1ccsc1[N+](=O)[O-])NCc1ccco1	29.0	3.6	-10.2	3.5	4.7	56.7*	61.1*	-15.6	Scp1 DSF=4.9
CCOc1ccc(Cl)cc1-c1cc(C(=O)Nc2ccc(Br)cc2)[nH]n1	0.3	2.0	4.9	.	-2.0	.	.	.
Clc1ccc(Sc2oc(/C=N/n3cnnc3)cc2Br)cc1	1.6	-0.3	-11.8	-1.1	0.1	98.1*	-15.4	-15.3
CN(C)c1ccc(/C=N/NC(=O)c2cc(-c3ccc4c(c3)OCO4)n[nH]2)cc1	0.3	21.4	6.8	-2.8	12.9	-14.2	.	.
COC(=O)c1ccc(/C=N/NC(=O)c2cccc(F)c2)cc1	0.2	-1.0	-14.8	-0.4	8.5	87.0*	48.5*	-18.0	Scp1 DSF=-11.3
Cc1ccccc1C(=O)NC1CCSC1=O (centres undefined)	4.1	0.4	-4.7	15.0	3.6	63.9*	14.0	-15.9
O=C(NN=Cc1ccc([N+](=O)[O-])cc1)c1ccncc1	0.7	-0.9	-32.7	2.0	-1.7	-5.0	.	.
Cc1ccc(S(=O)(=O)N2CCN(C(=O)c3cc4c(s3)CCCC4)CC2)cc1	-3.3	3.2	1.4	5.4	1.9	-7.2	.	.
Fc1ccc(CNC(=S)NCc2cccc(Cl)c2)cc1	6.5	0.5	-6.0	-1.8	-1.0	-1.8	.	.
O=C(Nc1ccc2nn(-c3ccccc3)nc2c1)c1ccc(Br)o1	76.0*	41.7	1.4	18.6	17.4	92.7*	90.2*	-6.5	Scp1 DSF=-12.0
CCOc1ccccc1OCCCC(=O)Nc1nc2ccccc2[nH]1	0.8	-0.9	1.7	-4.3	4.0	-2.3	.	.
Cc1ccc(C(=O)O)cc1NC(=S)NC(=O)c1ccc(COc2ccccc2)cc1	2.7	2.4	-2.9	2.3	9.2	50.3*	36.8*	-26.2	Scp1 DSF=-8.1
Cc1cccc(Nc2n[nH]c(=S)s2)c1C	-0.1	-1.0	12.5	19.6	2.2	60.1*	18.9	-13.4
O=C(O)CCNc1ccc(Cl)cc1	18.8	1.3	1.5	-6.8	1.2	51.7*	43.1*	-13.6	Scp1 DSF=-20.8
Cc1ccc(C2/C(=C(\O)c3ccc4c(c3)OCCO4)C(=O)C(=O)N2CC2CCCO2)cc1 (centres undefined)	-1.7	3.2	-6.2	1.2	2.7	-2.4	.	.
CCCCC1Cc2[nH][nH]c(=O)c2C(c2ccc(F)cc2)O1 (centres undefined)	.	-1.2	-1.4	.	.	.	.	.
O=C(O)c1cc(N=Nc2c(O)ccc3ccccc23)cc(C(=O)O)c1	-1.6	13.4	-11.2	-4.0	12.5	12.7	.	.
COc1ccc(C2CCCN2CC(O)COc2ccccc2C(C)C)cc1 (centres undefined)	0.3	1.3	-3.1	0.1	0.4	61.0*	-22.4	-18.1
CC(=O)c1ccc(NC(=O)c2noc3c2CCC3)cc1	42.0	1.3	5.3	-1.2	0.6	61.9*	53.8*	-13.4	Scp1 DSF=-0.7
Cc1cccc(C)c1N1C(=O)[C@@H]2C(c3ccccc3Cl)=NO[C@@H]2C1=O	-0.9	0.9	4.7	-3.6	0.6	-6.2	.	.
C[C@H]1CNC(=O)c2c(C(=O)N[C@@H](Cc3c[nH]c4ccccc34)C(=O)OC(C)(C)C)ncn21	-1.8	-1.5	6.9	.	-5.2	.	.	.
COC(=O)C1=C(C)NC(C)=C(C(=O)OCC2CCCO2)C1c1cccc(Br)c1 (centres undefined)	2.9	0.3	-0.3	8.4	1.2	-11.8	.	.
SMILES	DNMT1 block	LMPTP inh	SUMO1 PPI mod	HKDC1 inh	STEP inh	Scp1 inh	Scp-1 conf	MG interference	others
CCCCNc1nnc(Cc2ccc(Cl)cc2)c(=O)[nH]1	29.8	5.0	8.5	2.9	27.8	96.6*	75.8*	-10.9	Scp1 DSF=-2.3
Cc1c(C(=O)O)sc2nc3n(c(=O)c12)CCC3	23.1	0.5	2.3	11.5	7.1	63.5*	54.7*	-5.2	Scp1 DSF=2.8
O=C(CNc1cccc2ccccc12)N/N=C/C=C/c1ccco1	-17.8	5.1	-11.9	8.8	0.7	-8.1	.	.
CN(C)Cc1c(C(=O)N/N=C/c2cccc3ccccc23)nnn1-c1nonc1N	-2.2	0.0	4.2	-2.8	-3.5	2.9	.	.
O=C(Nc1nnc(C2CC2)s1)C1CC(=O)N(c2ccc3c(c2)OCCO3)C1 (centres undefined)	39.5	3.1	4.6	-4.5	2.7	61.1*	56.0*	-18.3	Scp1 DSF=1.9
Cc1nnc(SCC(=O)Nc2sccc2C#N)s1	26.7	34.9	16.1	7.8	3.2	60.5*	40.3*	-11.5	Scp1 DSF=2.4
COC(=O)C[C@H]1CC[C@@H](NC(=O)C2CC2)[C@@H](CO)O1	.	-3.9	5.0	.	.	.	.	.
COc1cc(/C=C2\SC(=S)N(CCCCC(=O)O)C2=O)ccc1OS(=O)(=O)c1ccc(C)cc1	8.9	7.6	11.1	10.4	1.2	50.7*	47.9*	-25.2	Scp1 DSF=14.6*
C[C@H]1COc2cccc(N(C)CCO)c2S(=O)(=O)N1	.	0.0	1.4	.	.	.	.	.
